{"source": "paper PMC8958509", "about": "(Journal of Medicinal Chemistry, 2022)", "key": {"[1]": {"system": "C. difficile contemporary clinical isolates", "test": "MIC against contemporary clinical isolates", "format": "cell-based, Clostridioides difficile"}, "[2]": {"system": "C. difficile UNT103-1 (VA11)", "test": "Hamster C. difficile infection model", "format": "in vivo, Golden Syrian hamsters", "procedure,_shortened": "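Male Golden Syrian hamsters (80-90 g), singly housed, were infected orally by gavage three times with a sporulation-medium culture diluted to OD600 1 (~1.0 × 10^9 CFU/mL). […] Starting 18 h later (day 2), test compound, comparators or vehicle were given QD by oral gavage for 5 days. Survival was monitored through day 21.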"}, "[3]": {"system": "H. pylori contemporary clinical isolates", "test": "MIC against contemporary clinical isolates", "format": "cell-based, Helicobacter pylori"}, "[4]": {"system": "clinical isolates of H. pylori, C. difficile, and G. vaginalis", "test": "MIC against contemporary clinical isolates", "format": "cell-based"}, "[5]": {"system": "H. pylori SS1 (CagA+, VacA+)", "test": "Mouse H. pylori infection model", "format": "in vivo, C57/BL6 mice", "settings": "45 mg/kg bid oral, 7 days, day 7", "procedure,_shortened": "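Male C57/BL6 mice (20-25 g) received 0.25 mL gavage inocula on three days (6.40, 6.90, 7.15 log₁₀ CFU). Inocula were 5-day Columbia laked-horse-blood-agar growth suspended in saline to OD530 1.5-2.0. From 7 days post-inoculation, test compound, controls or vehicle were dosed bid by gavage for 7 days. Stomach CFU were counted ~18-20 h post-dose on Dent-supplemented plates (microaerobic, 37 °C, 6-7 days); LOQ <2.35 log₁₀ CFU/stomach.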"}, "[6]": {"system": "G. vaginalis contemporary clinical isolates", "test": "MIC against contemporary clinical isolates", "format": "cell-based, Gardnerella vaginalis"}, "[7]": {"system": "C. difficile MMX 4381", "test": "Spontaneous resistance frequency and MPC", "format": "cell-based, Clostridioides difficile"}, "[8]": {"test": "Tissue distribution", "format": "in vivo, Sprague–Dawley rats"}, "[9]": {"system": "G. Vaginalis MMX 5973", "test": "Spontaneous resistance frequency and MPC", "format": "cell-based, Gardnerella vaginalis"}, "[10]": {"system": "H. pylori MMX 3719", "test": "Spontaneous resistance frequency and MPC", "format": "cell-based, Helicobacter pylori"}, "[11]": {"system": "H. pylori Rif-resistant, Mtz-resistant strains", "test": "MIC comparison, H. pylori resistant mutant panel", "format": "cell-based, Helicobacter pylori"}, "[12]": {"settings": "C. difficile isolates China (N = 46)"}, "[13]": {"settings": "C. difficile isolates USA (N = 50)"}, "[14]": {"settings": "H. pylori isolates China (N = 49)"}, "[15]": {"settings": "C. difficile MMX 4381, conc. 1 μg/mL"}, "[16]": {"settings": "C. difficile MMX 4381, conc. 2 μg/mL"}, "[17]": {"settings": "C. difficile MMX 4381, conc. 4 μg/mL"}, "[18]": {"settings": "G. Vaginalis MMX 5973, conc. 0.5 μg/mL"}, "[19]": {"settings": "G. Vaginalis MMX 5973, conc. 1 μg/mL"}, "[20]": {"settings": "G. Vaginalis MMX 5973, conc. 2 μg/mL"}, "[21]": {"settings": "G. Vaginalis MMX 5973, conc. 4 μg/mL"}, "[22]": {"settings": "H. pylori MMX 3719, conc. 0.5 μg/mL"}, "[23]": {"settings": "H. pylori MMX 3719, conc. 1 μg/mL"}, "[24]": {"settings": "H. pylori MMX 3719, conc. 2 μg/mL"}, "[25]": {"settings": "H. pylori MMX 3719, conc. 4 μg/mL"}}, "data": [{"compound": "Cc1ncc([N+](=O)[O-])n1CCO", "note": "[metronidazole, reference compound]", "values": [{"measurement": "MIC range", "setting": "[1]; [12]", "result": "≤0.06 to 32", "unit": "µg/mL"}, {"measurement": "MIC range", "setting": "[1]; [13]", "result": "0.12 to 4", "unit": "µg/mL"}, {"measurement": "mortality", "setting": "[2]; 100 mg/kg QD oral, by day 4", "result": 100, "unit": "%"}]}, {"compound": "CO[C@H]1/C=C/O[C@@]2(C)Oc3c(C)c(O)c4c(O)c(c(/C=N/N5CCN(C)CC5)c(O)c4c3C2=O)NC(=O)/C(C)=C\\C=C\\[C@H](C)[C@H](O)[C@@H](C)[C@@H](O)[C@@H](C)[C@H](OC(C)=O)[C@@H]1C", "note": "[rifampin, reference compound]", "values": [{"measurement": "MIC range", "setting": "[3]; [14]", "result": "≤0.06 to 64", "unit": "µg/mL"}]}, {"compound": "CO[C@H]1/C=C/O[C@@]2(C)Oc3c(C)c(O)c4c(c3C2=O)C2=NC3(CCN(CCn5c([N+](=O)[O-])cnc5C)CC3)NC2=C(NC(=O)/C(C)=C\\C=C\\[C@H](C)[C@H](O)[C@@H](C)[C@@H](O)[C@@H](C)[C@H](OC(C)=O)[C@@H]1C)C4=O", "note": "[Compound 10, 4-Deoxy-3,4-[2-spiro-[1-[2-(2-methyl-5-nitro-imidazol-1-yl)ethyl]-piperidin-4-yl]]-(1H)-imidazo-(2,5-dihydro)rifamycin S]", "values": [{"measurement": "MIC90", "setting": "[4]", "result": "< 1", "unit": "µg/mL"}, {"measurement": "mean bacterial stomach titer", "setting": "[5]", "result": 1.70, "unit": "log10 CFU"}, {"measurement": "MIC range", "setting": "[1]; [12]", "result": "≤0.06 to 2", "unit": "µg/mL"}, {"measurement": "MIC range", "setting": "[1]; [13]", "result": "≤0.002 to 4", "unit": "µg/mL"}, {"measurement": "MIC range", "setting": "[6]; G. vaginalis isolates China (N = 24)", "result": "≤0.004 to 0.06", "unit": "µg/mL"}, {"measurement": "MIC range", "setting": "[6]; G. vaginalis isolates USA (N = 101)", "result": "≤0.004 to 0.06", "unit": "µg/mL"}, {"measurement": "resistant colonies identified, test 1", "setting": "[7]; C. difficile MMX 4381, conc. 0.5 μg/mL", "result": 0}, {"measurement": "spontaneous resistance frequency", "setting": "[7]; C. difficile MMX 4381, conc. 0.5 μg/mL, inoculum 1.23 × 10^9 CFU", "result": "8 × 10^–10"}, {"measurement": "resistant colonies identified, mean", "setting": "[7]; [15]", "result": 0}, {"measurement": "resistant colonies identified, test 1", "setting": "[7]; [15]", "result": 0}, {"measurement": "resistant colonies identified, test 2", "setting": "[7]; [15]", "result": 0}, {"measurement": "spontaneous resistance frequency", "setting": "[7]; [15]", "result": "<8 × 10^–10"}, {"measurement": "resistant colonies identified, mean", "setting": "[7]; [16]", "result": 0}, {"measurement": "resistant colonies identified, test 1", "setting": "[7]; [16]", "result": 0}, {"measurement": "resistant colonies identified, test 2", "setting": "[7]; [16]", "result": 0}, {"measurement": "spontaneous resistance frequency", "setting": "[7]; [16]", "result": "<8 × 10^–10"}, {"measurement": "resistant colonies identified, mean", "setting": "[7]; [17]", "result": 0}, {"measurement": "resistant colonies identified, test 1", "setting": "[7]; [17]", "result": 0}, {"measurement": "resistant colonies identified, test 2", "setting": "[7]; [17]", "result": 0}, {"measurement": "spontaneous resistance frequency", "setting": "[7]; [17]", "result": "<8 × 10^–10"}, {"measurement": "spontaneous frequency of mutation", "setting": "[7]; C. difficile MMX 4381, lowest concentration tested", "result": "8 × 10^–10"}, {"measurement": "mortality", "setting": "[2]; 5 mg/kg QD oral, days 7–9", "result": "10–30%"}, {"measurement": "survival", "setting": "[2]; 5 mg/kg QD oral, during the 5-day dosing regimen", "result": 100, "unit": "%"}, {"measurement": "survival", "setting": "[2]; 15 mg/kg QD oral days 2–6, through day 21", "result": 100, "unit": "%"}, {"measurement": "survival", "setting": "[2]; 45 mg/kg QD oral days 2–6, through day 21", "result": 100, "unit": "%"}, {"measurement": "TNP-2198 concentration", "setting": "[8]; ascites fluid, 24 h", "result": "BLOQ"}, {"measurement": "TNP-2198 concentration", "setting": "[8]; brain, 12 h", "result": "BLOQ"}, {"measurement": "TNP-2198 concentration", "setting": "[8]; brain, 24 h", "result": "BLOQ"}, {"measurement": "TNP-2198 concentration", "setting": "[8]; plasma, 24 h", "result": "BLOQ"}, {"measurement": "TNP-2198 concentration", "setting": "[8]; stomach content, 0.5 h", "result": "3,264,000 ng/g"}, {"measurement": "TNP-2198 concentration", "setting": "[8]; stomach content, 2 h", "result": "1,750,320 ng/g"}, {"measurement": "TNP-2198 concentration", "setting": "[8]; vaginal tissue, 24 h", "result": "BLOQ"}, {"measurement": "MIC range", "setting": "[3]; [14]", "result": "≤0.002 to 1", "unit": "µg/mL"}, {"measurement": "MIC range", "setting": "[3]; H. pylori isolates USA (N = 200)", "result": "≤0.001 to 2", "unit": "µg/mL"}, {"measurement": "resistant colonies identified, mean", "setting": "[9]; [18]", "result": 0}, {"measurement": "resistant colonies identified, test 1", "setting": "[9]; [18]", "result": 0}, {"measurement": "resistant colonies identified, test 2", "setting": "[9]; [18]", "result": 0}, {"measurement": "spontaneous resistance frequency", "setting": "[9]; G. Vaginalis MMX 5973, conc. 0.5 μg/mL, inoculum 4.50 × 10^8 CFU", "result": "<2 × 10^–9"}, {"measurement": "resistant colonies identified, mean", "setting": "[9]; [19]", "result": 0}, {"measurement": "resistant colonies identified, test 1", "setting": "[9]; [19]", "result": 0}, {"measurement": "resistant colonies identified, test 2", "setting": "[9]; [19]", "result": 0}, {"measurement": "spontaneous resistance frequency", "setting": "[9]; [19]", "result": "<2 × 10^–9"}, {"measurement": "resistant colonies identified, mean", "setting": "[9]; [20]", "result": 0}, {"measurement": "resistant colonies identified, test 1", "setting": "[9]; [20]", "result": 0}, {"measurement": "resistant colonies identified, test 2", "setting": "[9]; [20]", "result": 0}, {"measurement": "spontaneous resistance frequency", "setting": "[9]; [20]", "result": "<2 × 10^–9"}, {"measurement": "resistant colonies identified, mean", "setting": "[9]; [21]", "result": 0}, {"measurement": "resistant colonies identified, test 1", "setting": "[9]; [21]", "result": 0}, {"measurement": "resistant colonies identified, test 2", "setting": "[9]; [21]", "result": 0}, {"measurement": "spontaneous resistance frequency", "setting": "[9]; [21]", "result": "<2.00 × 10^–9"}, {"measurement": "spontaneous frequency of mutation", "setting": "[9]; G. vaginalis MMX 5973, all concentrations tested", "result": "< 2 × 10^–9 μg/mL"}, {"measurement": "spontaneous frequency of mutation", "setting": "[10]; H. pylori MMX 3719, all concentrations tested", "result": "< 5 × 10^–9 μg/mL"}, {"measurement": "resistant colonies identified, mean", "setting": "[10]; [22]", "result": 0}, {"measurement": "resistant colonies identified, test 1", "setting": "[10]; [22]", "result": 0}, {"measurement": "resistant colonies identified, test 2", "setting": "[10]; [22]", "result": 0}, {"measurement": "spontaneous resistance frequency", "setting": "[10]; H. pylori MMX 3719, conc. 0.5 μg/mL, inoculum 1.90 × 10^8 CFU", "result": "<5 × 10^–9"}, {"measurement": "resistant colonies identified, mean", "setting": "[10]; [23]", "result": 0}, {"measurement": "resistant colonies identified, test 1", "setting": "[10]; [23]", "result": 0}, {"measurement": "resistant colonies identified, test 2", "setting": "[10]; [23]", "result": 0}, {"measurement": "spontaneous resistance frequency", "setting": "[10]; [23]", "result": "<5 × 10^–9"}, {"measurement": "resistant colonies identified, mean", "setting": "[10]; [24]", "result": 0}, {"measurement": "resistant colonies identified, test 1", "setting": "[10]; [24]", "result": 0}, {"measurement": "resistant colonies identified, test 2", "setting": "[10]; [24]", "result": 0}, {"measurement": "spontaneous resistance frequency", "setting": "[10]; [24]", "result": "<5 × 10^–9"}, {"measurement": "resistant colonies identified, mean", "setting": "[10]; [25]", "result": 0}, {"measurement": "resistant colonies identified, test 1", "setting": "[10]; [25]", "result": 0}, {"measurement": "resistant colonies identified, test 2", "setting": "[10]; [25]", "result": 0}, {"measurement": "spontaneous resistance frequency", "setting": "[10]; [25]", "result": "<5 × 10^–9"}, {"measurement": "fold more active than the 1:1 molar combination of the parent drugs", "setting": "[11]; Mtz-resistant strain (CB1573)", "result": "1- to 125 fold"}, {"measurement": "fold more active than the 1:1 molar combination of the parent drugs", "setting": "[11]; Rif-resistant strains (CB1902, CB1903 and CB1614)", "result": "4- to 128 fold"}, {"measurement": "fold more active than Rif, Rbt, or Mtz", "setting": "[11]; dual Rif-resistant, Mtz-resistant strains (CB1771 and CB1893)", "result": "32- to 64 fold"}]}]}
